Compound activity deposited in PubChem by several laboratories.
S1P4 ag: S1P4 receptor agonists, primary screen, cell-based. S1P4-expressing cell line, agonist reporter assay. activation, % at 4.98 µM. hit rate 0.35% among 220,000. Sphingosine 1-phosphate receptor 4 (Homo sapiens), O95977; in the data active means activation above about 11%;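 further: 0% = DMSO vehicle and 100% = reference agonist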
Target sequence (O95977 whole entry, looked up): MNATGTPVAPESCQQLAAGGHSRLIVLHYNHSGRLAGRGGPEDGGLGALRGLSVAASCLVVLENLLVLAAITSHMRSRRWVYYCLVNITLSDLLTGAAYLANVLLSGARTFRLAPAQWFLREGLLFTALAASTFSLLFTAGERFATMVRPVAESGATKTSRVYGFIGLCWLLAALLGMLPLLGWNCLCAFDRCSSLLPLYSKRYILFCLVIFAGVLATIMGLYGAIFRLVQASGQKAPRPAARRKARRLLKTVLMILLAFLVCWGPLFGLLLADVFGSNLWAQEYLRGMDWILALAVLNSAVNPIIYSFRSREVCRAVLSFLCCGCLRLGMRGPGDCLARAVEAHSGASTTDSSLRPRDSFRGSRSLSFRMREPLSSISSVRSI
Dynein transport: inhibitors of GR-EGFP nuclear translocation, primary screen, dynein cargo transport inhibitor project, imaging, high-content, 3617.4 mouse cells. z-score, hits read low. hit rate 0.47% among 220,000. test concentration mostly 20 µM; stimulated with dexamethasone, 1 µM; stronger effect = lower value;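 active means plate z-score of nuclear minus cytoplasmic receptor signal below a set negative limit, without overly bright fluorescence or cell loss, cut at about -3.5 in these data, passing the limit was not always enough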;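 further: z-score of nuclear minus cytoplasmic ring GR-EGFP intensity difference per well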
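medium = tetracycline-free induction medium containing charcoal-stripped FBS | probe or stimulus = dexamethasone, 1.0 µM final | timing = 48 h induction, then 1 h compound, then 30 min agonist, 37 °C | detection = automated 10x imaging of fixed Hoechst-stained cells | read-out basis = nuclear versus cytoplasmic GR-EGFP signal, averaged per well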
S1P4 antag: S1P4 receptor antagonists, primary screen, cell-based | Sphingosine 1-phosphate receptor 4 (Homo sapiens), O95977 | S1P4-expressing cells, antagonist mode, reporter read-out | inhibition, % at 4.98 µM | hit rate 0.26% among 220,000 | AID 1510, 2009; in the data active means inhibition above about 29%;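 further: 0% = wells stimulated with agonist and 100% = vehicle wells without agonist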
Tb hexokinase: Trypanosoma brucei hexokinase 1 inhibitors, primary screen, biochemical, G6PDH-coupled NADH absorbance, MLSCN library. hexokinase 1 [Trypanosoma brucei]. recombinant TbHK1, G6PDH-coupled NADH A340. inhibition, % at 10 µM. hit rate 0.11% among 220,000. AID 1430, 2008;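 active means inhibition of 50% or more in the single-dose primary screen; inactive means inhibition below 50%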
S1P3 antag: S1P3 receptor antagonists, primary screen, cell-based | AID 485, 2006 | inhibition, % at 4.98 µM | CHO S1P3 NFAT-BLA reporter, FRET fluorescence, antagonist mode | Sphingosine 1-phosphate receptor 3 (Homo sapiens), Q99500 | hit rate 0.27% among 170,000;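 active means inhibition above the plate cutoff, the mean inhibition of test wells on that plate plus 3 SD, cut at about 28% in these data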;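 further: cells challenged with S1P at its EC80 of 0.8 µM; blue over green emission ratio from cleaved BLA substrate after 4 h stimulation; 0% = S1P-stimulated wells and 100% = unstimulated DMSO-only wells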
Target sequence (Q99500 whole entry, looked up): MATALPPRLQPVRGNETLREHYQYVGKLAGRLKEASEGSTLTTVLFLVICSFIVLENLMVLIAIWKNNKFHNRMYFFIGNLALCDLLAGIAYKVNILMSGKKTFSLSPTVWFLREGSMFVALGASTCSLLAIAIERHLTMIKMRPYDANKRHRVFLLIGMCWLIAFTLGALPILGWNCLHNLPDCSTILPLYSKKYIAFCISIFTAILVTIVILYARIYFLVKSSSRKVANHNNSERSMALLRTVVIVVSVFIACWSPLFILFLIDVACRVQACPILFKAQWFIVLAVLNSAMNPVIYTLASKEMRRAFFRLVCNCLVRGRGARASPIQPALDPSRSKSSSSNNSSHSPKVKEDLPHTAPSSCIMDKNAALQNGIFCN
Calb biofilm kill: clotrimazole potentiators killing C. albicans biofilm, primary screen, 4-compound mixtures. C. albicans biofilm persisters + clotrimazole, fluorescence viability; primary screen in compound mixtures of four per well. inhibition, % at 7.6 µM. hit rate 0.02% among 120,000;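 active means inhibition above 30.3% in the primary screen of four-compound pools, then above 30% when the compound was retested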;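 further: compounds exposed to preformed 24 h biofilms for 48 h; 0% = untreated biofilm control and 100% = clotrimazole plus chlorhexidine kill blank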
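System: C. albicans CAF4-2 wild-type biofilms; Medium: RPMI/MOPS medium, pH 7.0; Reagent: Clotrimazole, 50 µg/mL; Times: biofilm formation 24 h, compound exposure 48 h, 37 °C; Detection: 2-h Alamar Blue fluorescence, 535/590 nm excitation/emission; Evaluation: percent inhibition of biofilm viability.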
* = called active by the depositor; nt = no result given. In the library only some 1.3% were active in any assay of this set; here they are far more common.

SMILES | S1P4 ag | Dynein transport | S1P4 antag | Tb hexokinase | S1P3 antag | Calb biofilm kill
CC(C)OC(=O)COc1cc(O)c2c(=O)cc(-c3ccccc3)oc2c1 | 0.6 | 0.724 | 6.1 | -24.8 | -28.0 | 3.1
COc1cccc(-c2cc(C(=O)Nc3c(C)nn(Cc4ccccc4)c3C)no2)c1 | -2.2 | 0.245 | 5.9 | 4.0 | 53.6* | nt
CC(C)(C)C1CCc2onc(C(=O)NCc3ccc(F)cc3)c2C1 (stereo not given) | 0.6 | 1.13 | 3.9 | 2.9 | 63.7* | nt
C/C(=N\NC(=O)C(=O)Nc1cc(C)ccc1C)c1ccncc1 | 1.5 | 0.118 | 5.1 | -7.0 | -0.9 | 4.3
CCCn1c(Nc2nc3ccccc3n2C)nc2ccccc21 | 0.9 | 2.98 | 5.4 | -5.2 | 57.8* | nt
C(#Cc1ccccc1)C[N+]1(CC#Cc2cccc3ccccc23)CCOCC1 | 1.7 | 1.18 | -4.7 | 14.9 | -7.9 | 44.8*
COc1ccc(-n2ccnc2SCC(=O)NC2CCCC2)c(OC)c1 | -2.0 | -0.0209 | 17.4 | -4.1 | 5.4 | 10.5
CCC(=O)OCC(=O)Nc1cc([N+](=O)[O-])ccc1OC | -0.2 | 1.03 | -29.9 | -19.9 | 9.6 | 17.2
CC(C)Cn1c(C(C)C)nc([N+](=O)[O-])c1S(=O)(=O)c1ccc(F)cc1 | 0.6 | -3.72* | -3.8 | -5.4 | nt | nt
O=C(CSc1nc2c(c(=O)n1-c1ccccc1)SCC2)NCC1CCCO1 (stereo not given) | -0.3 | -0.907 | 3.0 | -38.8 | 8.6 | 20.0
CCCc1ccc(C(=O)NNc2cccc(C)c2)cc1 | -1.8 | 0.261 | 1.0 | -6.8 | -0.9 | 0.9
CCn1c(CNC(=O)Cc2ccc(OC)cc2)nnc1SCC(=O)Nc1nccs1 | 1.5 | -0.429 | -24.2 | -0.2 | 60.5* | nt
COc1cc(C(=O)NNC(=O)c2ccc(NC(=O)C(C)(C)C)cc2)cc(OC)c1OC | 1.6 | 0.218 | -11.3 | -8.9 | -16.6 | 3.5
O=C(O)CSCCc1ccccn1 | 0.8 | 0.519 | -14.4 | 2.5 | 56.4* | nt
CC1CCCCN1C(=O)Cn1cc(C(=O)c2ccco2)c2ccccc21 (stereo not given) | -4.4 | 1.97 | -31.9 | -33.3 | 95.9* | nt
CCOC(=O)c1[nH]c2ccccc2c1NC(=O)CC | 0.3 | 3.1 | -10.7 | -14.2 | 55.0* | nt
O=[N+]([O-])c1cc(F)c2cccnc2c1O | -0.3 | 0.542 | -4.6 | -14.6 | -12.7 | 16.9
O=C1/C(=C/c2ccncc2)CCc2ccccc21 | -0.6 | -3.26 | 14.3 | -3.1 | 16.4 | 16.3
CCCCCCCCCCCCCCCC[n+]1cccc(C(=O)N(CC)CC)c1 | 1.2 | -5.07* | 1.7 | 35.0 | 15.8 | 5.1
NCC(O)COCCC12CC3CC(CC(C3)C1)C2 (stereo not given) | -1.0 | 1.69 | 8.6 | 3.8 | -16.8 | nt
O=C(NCC1CCCO1)C1CCN(S(=O)(=O)N2CCCC2)CC1 (stereo not given) | -0.8 | 0.363 | 1.9 | 2.9 | -31.5 | nt
CCCCCCCCCCCCCCCC[n+]1ccc(C(N)=O)cc1 | -0.2 | 0.693 | -4.9 | 64.3* | -8.7 | 12.3
O=C(CSCCc1ccccn1)Nc1ccccn1 | 0.1 | -1.02 | 6.8 | 9.3 | 1.4 | nt
COc1cc(OC)c(OC)cc1/C=N/NC(=O)CCc1c(C)n[nH]c1C | -0.1 | 1.04 | 2.4 | -59.8 | -8.2 | 22.4
CCn1c(SCC(=O)c2ccc(O)c(O)c2)nnc1-c1ccccc1OC | -0.8 | 0.595 | 7.6 | 47.2 | 73.8* | nt
SMILES | S1P4 ag | Dynein transport | S1P4 antag | Tb hexokinase | S1P3 antag | Calb biofilm kill
Cc1cccc2c1NC(=O)/C2=C\C(=O)c1cccs1 | 1.0 | 0.193 | 24.2 | -0.4 | nt | nt
COc1cccc(-n2c(SCC(=O)N3CCOCC3)nnc2-c2c[nH]c3ccccc23)c1 | 1.4 | 0.525 | -5.8 | 1.2 | 52.6* | nt
COc1cccc(-n2nc(C(N)=O)c(O)cc2=O)c1 | -0.7 | -0.76 | 0.5 | -4.1 | -21.5 | 2.3
CCCCC(=O)Nc1ccccc1C(C)C | 0.0 | -0.456 | 3.3 | 0.5 | -5.3 | 24.3
O=C(/C=C1\C(=O)Nc2ccccc21)/C=C1\C(=O)Nc2ccccc21 | -0.8 | -4.41* | 46.4* | -4.8 | -6.3 | 3.6
O=C(c1ccco1)N(CCO)Cc1cc2cc3c(cc2[nH]c1=O)OCO3 | 0.0 | -0.408 | -14.8 | -33.2 | -8.4 | 11.2
COc1cccc(N2C(=O)C(CC(=O)Nc3ccc(F)cc3)N(C3CCCCC3)C2=O)c1 (stereo not given) | -0.4 | -0.79 | 12.9 | -2.5 | 102.9* | nt
N#C/C(=C/c1ccc(N2CCCCCC2)o1)c1cccc(F)c1 | -1.4 | -2.68 | 1.0 | -0.4 | nt | nt
CCn1c(/C=C/N(C(C)=O)c2ccccc2)[n+](CC)c2ccc(Cl)cc21 | -0.4 | -0.0514 | -6.0 | -17.4 | 3.1 | 18.6
c1ccc2c(NCCCN3CCOCC3)c3ccccc3nc2c1 | 11.5* | -0.669 | -31.9 | 1.8 | -13.2 | -7.3
O=C(Nc1ccc(Cl)c(Cl)c1)N1N=CCC1c1ccccc1 (stereo not given) | -0.7 | 0.636 | 2.7 | 11.0 | 2.0 | 25.6
COc1ccc(C)cc1N(CC(=O)N/N=C/c1ccccc1C(=O)O)S(=O)(=O)c1ccccc1 | 0.5 | -0.996 | -15.9 | -489.7 | -8.7 | 16.4
Cc1nc2cc(NCc3cc([N+](=O)[O-])ccc3O)ccc2n1Cc1ccccc1 | 1.0 | -0.14 | -14.6 | -2.7 | -3.4 | 8.2
COC(=O)c1cc(=O)n(Cc2ccc3c(c2)OCO3)c(=Nc2ccccc2)s1 | -0.9 | -3.52* | 1.6 | -0.9 | 33.6 | nt
O=C(Nc1ccc(N2CCOCC2)cc1)Nc1ccc2nc(-c3ccco3)c(-c3ccco3)nc2c1 | -1.6 | -1.39 | 1.3 | -18.8 | 56.8* | nt
Cc1ccc(-n2nnnc2-c2ccccc2)cc1 | 0.3 | 0.235 | -6.8 | 2.2 | -10.1 | 8.4
Nc1nc(-c2cccc(NS(=O)(=O)c3ccccc3)c2)cs1 | -3.6 | -0.0322 | 0.3 | 4.6 | 52.6* | nt
CC(=O)c1c(C(C)=O)c(C)n(Cc2ccccc2)c1C | 0.5 | -0.823 | -18.1 | -7.8 | 35.7 | nt
CC(C)c1nnc(NC(=O)C2CCCCC2)s1 | 4.3 | 1.75 | -27.2 | 0.2 | 93.9* | nt
CCc1ccccc1NC1c2ccccc2C(=O)N1Cc1ccco1 (stereo not given) | 0.4 | 0.117 | -26.5 | -1.8 | 74.6* | nt
CCCC(c1nnnn1Cc1ccco1)N1CCN(c2cc(Cl)ccc2C)CC1 (stereo not given) | -0.9 | -0.289 | 9.0 | 10.5 | 60.0* | nt
O=C(Nc1ccc2nc(-c3ccco3)c(-c3ccco3)nc2c1)NC1CC1 | 1.3 | 0.318 | 2.4 | -0.6 | nt | 13.6
COc1ccc(CCNC(=O)c2cc(-c3cc(Cl)ccc3O)n[nH]2)cc1OC | -0.2 | -0.594 | -9.6 | -12.3 | -0.2 | 19.5
N#C/C(=C\c1ccc(N2CCOCC2)o1)C(=O)Nc1ccc(O)cc1 | -1.2 | 1.61 | 1.0 | 7.0 | -7.6 | 7.4
